Data from PMC2781304 (Biochemistry, 2009).
Values joined by “and” are separate entries in the source; they are usually repeats but may differ in a detail not shown here. Equal values may be shown once. Read-outs that look alike come from different tables or passages of the source. Values belong to the substance of their own block, whether it stands above or below them. Where no end group is shown, it is not given here.

Columns and labels:
soluble receptor = settings: cited from earlier work
IM-9 cell receptors [1] = settings: cited from earlier work
[2] = system: receptors on the human placental membrane; settings: ref 62; cited from earlier work
HepG2 cells = settings: ref 31; cited from earlier work
insulin receptor = settings: cited from earlier work
IM-9 cell receptors [3] = settings: ref 19; cited from earlier work
primary rat adipocytes = assay: Insulin-stimulated lipogenesis; format: cell-based; settings: for maximal lipogenesis: compared with human insulin; for metabolic potency relative to human insulin: lipogenesis in primary rat adipocytes
Procedure, shortened: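 Adipocytes from male Sprague-Dawley rat epididymal fat pads, collagenase-digested (1 mg/mL, 45 min, 37 °C) in KRH with 3.5% BSA, 0.2 uM adenosine and 2 mM glucose. […] Lipid-extracted label counted, background (tracer without hormone) subtracted. Triplicates, three experiments, four-parameter logistic fit for ED50.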

deoxyglucose transport = settings: ref 19; cited from earlier work
[4] = actual data were not shown; cited from earlier work
rat adipocytes = settings: cited from earlier work
rat liver cells = settings: ref 20; cited from earlier work
rat fat pad = settings: relative to that of bovine insulin; cited from earlier work
[5] = target: T1, human insulin receptor on IM9 cells (Homo sapiens, UniProt P06213); assay: Association kinetics of 125I-labeled insulins on IM9 cells; format: binding; settings: 125I-labeled ligand, 15 °C
[6] = system: soluble IR ectodomain (sIR); assay: Homologous competition for soluble IR ectodomain, PEG precipitation; format: binding; settings: 15 pM tracer, 16 h at 4 °C; % of human insulin
[7] = system: NIH 3T3 fibroblasts overexpressing the wild-type human insulin receptor; assay: [3H]thymidine incorporation; format: cell-based, mouse; settings: for relative mitogenic potency over relative metabolic potency: thymidine incorporation versus lipogenesis in rat adipocytes
isolated rat adipocytes = settings: ref 16-18; cited from earlier work
[8] = ref 66; cited from earlier work
[9] = target: T1, human insulin receptor on IM9 cells; assay: Dissociation kinetics of 125I-labeled insulins from IM9 cells; format: binding; settings: prebound 6 h at 15 °C, 40-fold dilution

T1 sequence (P06213 28-1370 isoform P06213-2 limits assumed): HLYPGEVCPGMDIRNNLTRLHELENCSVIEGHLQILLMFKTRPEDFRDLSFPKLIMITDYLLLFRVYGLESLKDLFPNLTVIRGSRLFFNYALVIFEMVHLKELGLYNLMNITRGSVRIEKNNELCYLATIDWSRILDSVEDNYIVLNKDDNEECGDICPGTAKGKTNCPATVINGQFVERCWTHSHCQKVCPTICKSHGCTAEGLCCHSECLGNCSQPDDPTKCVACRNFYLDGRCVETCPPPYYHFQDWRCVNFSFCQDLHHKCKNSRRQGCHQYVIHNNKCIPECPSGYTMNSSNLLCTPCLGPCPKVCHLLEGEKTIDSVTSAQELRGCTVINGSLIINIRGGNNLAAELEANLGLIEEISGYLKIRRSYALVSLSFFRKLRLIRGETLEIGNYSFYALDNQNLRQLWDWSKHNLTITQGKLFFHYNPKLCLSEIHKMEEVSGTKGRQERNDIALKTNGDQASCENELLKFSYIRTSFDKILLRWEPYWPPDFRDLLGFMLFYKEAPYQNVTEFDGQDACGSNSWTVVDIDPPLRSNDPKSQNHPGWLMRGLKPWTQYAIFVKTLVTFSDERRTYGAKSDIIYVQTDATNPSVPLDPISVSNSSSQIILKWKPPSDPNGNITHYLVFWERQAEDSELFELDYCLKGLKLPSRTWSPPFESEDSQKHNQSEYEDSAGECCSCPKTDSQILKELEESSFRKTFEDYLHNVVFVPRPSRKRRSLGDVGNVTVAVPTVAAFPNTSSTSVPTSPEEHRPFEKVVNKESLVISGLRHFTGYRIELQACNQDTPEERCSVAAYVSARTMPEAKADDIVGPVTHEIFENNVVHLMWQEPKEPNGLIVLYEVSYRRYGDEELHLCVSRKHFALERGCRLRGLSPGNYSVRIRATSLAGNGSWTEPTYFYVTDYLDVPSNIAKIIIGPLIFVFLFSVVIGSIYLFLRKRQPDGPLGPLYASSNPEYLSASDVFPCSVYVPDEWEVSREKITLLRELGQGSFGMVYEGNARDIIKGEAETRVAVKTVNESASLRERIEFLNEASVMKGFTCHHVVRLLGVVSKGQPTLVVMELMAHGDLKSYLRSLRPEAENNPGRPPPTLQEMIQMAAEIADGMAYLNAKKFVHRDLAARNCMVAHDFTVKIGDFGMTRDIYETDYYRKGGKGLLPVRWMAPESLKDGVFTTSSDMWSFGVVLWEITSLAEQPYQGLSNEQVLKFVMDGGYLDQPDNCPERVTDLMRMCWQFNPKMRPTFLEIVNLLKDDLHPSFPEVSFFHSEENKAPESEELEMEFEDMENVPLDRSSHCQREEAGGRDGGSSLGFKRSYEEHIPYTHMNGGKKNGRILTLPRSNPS
T1 sequence (P06213 763-1382 partner limits assumed): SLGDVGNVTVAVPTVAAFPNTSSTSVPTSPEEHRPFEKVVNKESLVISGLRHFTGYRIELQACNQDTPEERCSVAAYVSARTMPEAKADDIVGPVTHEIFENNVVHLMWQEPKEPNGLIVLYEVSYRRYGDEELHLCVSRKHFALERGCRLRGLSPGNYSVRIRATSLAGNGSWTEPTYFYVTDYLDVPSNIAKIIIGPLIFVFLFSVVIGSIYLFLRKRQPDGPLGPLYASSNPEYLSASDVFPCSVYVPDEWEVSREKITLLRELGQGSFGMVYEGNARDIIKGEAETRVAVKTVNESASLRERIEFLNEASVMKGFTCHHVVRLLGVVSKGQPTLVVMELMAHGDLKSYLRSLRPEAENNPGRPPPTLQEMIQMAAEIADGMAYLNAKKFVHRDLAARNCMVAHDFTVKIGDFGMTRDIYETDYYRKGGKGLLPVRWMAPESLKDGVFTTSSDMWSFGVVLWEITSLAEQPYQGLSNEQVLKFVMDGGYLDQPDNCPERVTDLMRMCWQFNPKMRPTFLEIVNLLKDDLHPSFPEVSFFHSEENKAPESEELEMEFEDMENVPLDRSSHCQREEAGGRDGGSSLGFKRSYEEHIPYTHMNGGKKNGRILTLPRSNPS

Substance: B17 to Val: human insulin with B17 substitution to Val (literature) [reference compound]
- reduction of affinity, substitutions at B17 (soluble receptor; solubilized receptor): 2.5 fold

Substance: B21 to Ala: human insulin with mutation of B21 to Ala (literature)
- affinity in IM-9 cells (IM-9 cell receptors [1]; ref 26): 226%
- decrease in the level of binding to receptors on the human placental membrane [2]: ~2 fold

Substance: HisA8 human insulin: human insulin with the ThrA8 to His mutation (literature)
- affinity relative to human insulin in HepG2 cells (HepG2 cells): 327%
- affinity relative to human insulin in IM-9 lymphocytes (IM-9 cell receptors [1]; ref 47, 56): 300%

Substance: HisB10Asp: human insulin analogue, His to Asp at B10
- enhancement of the affinity and activity of human insulin (insulin receptor; ref 31, 46): 3−5 fold

Substance: IleA10 with Ser: insulin with substitution of IleA10 with Ser as in IGF-I and IGF-II (literature) [reference compound]
- loss of affinity (insulin receptor; ref 64): 5 fold

- incubation time to reach apparent steady state of binding [5]: 4 h
- relative affinity for the purified soluble human receptor ectodomain [6]: 22%
- mitogenic potency relative to human insulin ([7]; thymidine incorporation): 32%
- relative mitogenic potency over relative metabolic potency [7]: 3.8
- maximal stimulation ([7]; thymidine incorporation, difference not statistically significant): 75 % of that of human insulin
Substance: hagfish insulin: insulin from the Atlantic hagfish (Myxine glutinosa), gift from S. Falkmer (Insulin B chain RTTGHLCGKDLVNALYIACGVRGFFYDPTKM; Insulin A chain GIVEQCCHKRCSIYDLENYCN; ends and bridges not checked; cysteine pairing not given here; UniProt P01342 27-57; P01342 95-115, looked up)
- maximal acceleration of dissociation of 125I-labeled porcine insulin (IM-9 cell receptors [3]): same maximal acceleration
- potency to accelerate the dissociation of 125I-labeled porcine insulin (IM-9 cell receptors [3]): 5 % of unlabeled porcine insulin
- maximal lipogenesis (primary rat adipocytes): same maximal lipogenesis as human insulin
- metabolic potency relative to human insulin (primary rat adipocytes): 8.4% and 8%
- biological activity for deoxyglucose transport (deoxyglucose transport): 5−10%
- mitogenic:metabolic potency ratio [4]: 1.0
- biological activity in stimulating lipogenesis in rat adipocytes (rat adipocytes; ref 16): 3.8%
- biological activity in stimulating lipogenesis in rat adipocytes (rat adipocytes; ref 51): 4.6%
- biological potency in stimulating lipogenesis (rat adipocytes; same cells, relative to porcine insulin): 3−5%
- potency in rat liver cells (rat liver cells): 3%
- biological activity in rat fat pad (rat fat pad): 7%
- affinity for isolated rat adipocytes, % of that of porcine insulin (isolated rat adipocytes): 23%

Substance: insulin Wakayama: insulin with a ValA3 to Leu mutation found in a diabetic patient
- potency [8]: 0.2%

- dissociation of 125I-labeled ligand by dilution alone [9]: much slower
- incubation time to reach apparent steady state of binding [5]: 6 h
- mitogenic potency relative to human insulin ([7]; thymidine incorporation): 54%
- relative mitogenic potency over relative metabolic potency [7]: 5.8
Substance: lamprey insulin: insulin purified from the islet organ of the river lamprey L. fluviatilis (Insulin B chain SALTGAGGTHLCGSHLVEALYVVCGDRGFFYTPSKT; Insulin A chain GIVEQCCHRKCSIYDMENYCN; ends and bridges not checked; cysteine pairing not given here; UniProt P68988 1-36; P68988 37-57, looked up)
- maximal lipogenesis (primary rat adipocytes): same maximal lipogenesis as human insulin
- metabolic potency relative to human insulin (primary rat adipocytes): 9.4% and 9%
- relative affinity for the soluble receptor based on IC50 (soluble receptor; ref 9): 130%
- maximal response ([7]; thymidine incorporation, 10% FBS as maximal response): same maximal response as serum or human insulin
